“Also recorded” adds a separate entry of the source. Bridge positions count the residues as written; N and C are the ends. Square brackets hold non-standard residues; d marks the D form. Triazole bridges read from a SMILES are 1,4-linked. Peptide text beside a SMILES is read from it. * marks the point of attachment. Biotin = O=C1N[C@H]2[C@H](CS[C@H]2CCCCC(=O)*)N1; Lys(N3) = [N-]=[N+]=NCCCC[C@H](N)C(=O)O; PEG5 = NCCOCCOCCOCCOCCOCCC(=O)O; Pra = C#CC[C@H](N)C(=O)O
Columns and labels:
[1] = system: K. pneumoniae cells (strain BAA 1705); test: Gentamicin protection assay: phagocytosis and opsonophagocytic killing; type: cell-based, Klebsiella pneumoniae; conditions: for colony counts at 1 h (phagocytosis), control treatments: AR-PCC only (5 μM, no anti-DNP) or anti-DNP antibody only, triplicate
Procedure, shortened: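 Bacteria opsonized with DNP-PCC (5 μM, PBS-1% BSA, 1 h, 37 °C), then anti-DNP (1:1000, 1 h, 37 °C). They infected immortalised mouse BMDMs (RPMI, 10% serum) at MOI 50 for 0.5 h at 37 °C. After washing, gentamicin 100 μg ml−1 was added. At 1 h and 24 h, macrophages were lysed in 0.2% Triton X-100 and CFU plated on LB agar. Triplicate.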

[2] = biological target: T1, full-length recombinant MrkA protein (Klebsiella pneumoniae, UniProt P12267); test: Sandwich ELISA: immobilised biotinylated PCC captures full-length MrkA; type: binding
T1 sequence (P12267 23-202): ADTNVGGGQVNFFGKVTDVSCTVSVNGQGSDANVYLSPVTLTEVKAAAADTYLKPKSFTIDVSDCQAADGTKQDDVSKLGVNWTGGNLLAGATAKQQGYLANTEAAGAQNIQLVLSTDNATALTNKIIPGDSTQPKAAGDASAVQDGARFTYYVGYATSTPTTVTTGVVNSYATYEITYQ
Procedure, shortened: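 NeutrAvidin-coated wells were loaded with 2 μM biotinylated PCC (2 h, room temperature), then blocked overnight in 5% milk at 4 °C. Recombinant MrkA (N-terminal 6xHis-SUMO tag) was titrated for 1 h, followed by rabbit anti-His pAb (1:5000, 1 h) and anti-rabbit HRP (1:2000, 1 h). Peroxidase substrate developed for 1–40 min and was quenched with 1 M H2SO4.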

[3] = system: MrkA-producing multidrug-resistant K. pneumoniae (strains BAA 1705 & 2146); test: Whole-cell ELISA, biotinylated PCC binding; type: cell-based, Klebsiella pneumoniae; conditions: Fig. 5C; for binding selectivity towards MrkA-expressing K. pneumoniae cells versus non-target bacteria: whole-cell ELISA versus E. coli and S. Typhimurium; for whole-cell ELISA signal (SAv-HRP, 450 nm): biotinylated PCC at 5 μM
Procedure, shortened: (§1)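 10^8 bacteria per test, from overnight cultures at 37 °C with shaking in G-CAA (promotes MrkA) or LB medium. Blocked in PBS-1% BSA (1 h, 37 °C), then incubated with biotinylated PCC in PBS-BSA (1 h, 37 °C). Washed thrice, then streptavidin-HRP (1:1000, 1 h, 37 °C). Developed with TMB, quenched with 2 N H2SO4, absorbance read at 450 nm.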

[4] = system: K. pneumoniae cells (strain BAA 2146); test: Flow cytometry antibody recruitment; type: cell-based, Klebsiella pneumoniae; conditions: >18 000 single cells
Procedure, shortened: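 Cells grown overnight in G-CAA medium, washed, and incubated with DNP-conjugated PCC. After a wash they were stained with Alexafluor488-labelled anti-DNP antibody, washed, resuspended in PBS and held 2 d at 4 °C. Cytometer calibrated with 3.5 μm fluorescent beads. Excitation 488 nm, emission 530 nm. Gated on single cells, with an unstained FMO control setting the DNP+ gate.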

[5] = system: K. pneumoniae cells (strain BAA 1705); test: Whole-cell ELISA on cells cultured in G-CAA media or LB; type: cell-based, Klebsiella pneumoniae; conditions: biotinylated PCC at 50 μM; Fig. S7B
[6] = system: MrkA-knockout KPPR1 cells; test: Whole-cell ELISA, biotinylated PCC binding; type: cell-based, Klebsiella pneumoniae; conditions: mrkA (with mrkB and mrkC) knocked out
Procedure, shortened: as §1

[7] = system: Escherichia coli (E. coli); test: Whole-cell ELISA, biotinylated PCC binding; type: cell-based; conditions: biotinylated PCC at 5 μM; does not express MrkA; Fig. 5C
Procedure, shortened: as §1

[8] = system: Salmonella enterica serovar Typhimurium (S. Typhimurium); test: Whole-cell ELISA, biotinylated PCC binding; type: cell-based; conditions: biotinylated PCC at 5 μM; does not express MrkA; Fig. 5C
Procedure, shortened: as §1

[9] = system: wild type MrkA-expressing KPPR1 cells (ATCC 43816); test: Whole-cell ELISA, biotinylated PCC binding; type: cell-based, Klebsiella pneumoniae; conditions: biotinylated PCC at 5 μM down to 5 nM; cells cultured in G-CAA media; 1 h 37 °C
Procedure, shortened: as §1

## cy(LLFFF)+R6-DNP (sidechain bridge or staple)
[1]
  colony counts at 1 h (phagocytosis), control treatments: None of these treatments elicited phagocytosis above the basal level

## 17: cy(LLFFF) with a hexa-arginine tag (RRRRRRLLFFF; LLFFF closed into a macrocycle by azidolysine-propargylglycine cyclization; N-terminal Biotin-peg group) [Compound 17]
[2]; MrkA protein at 250 nM in solutions of 10 and 100% mouse sera, Fig. 4B inset, listed as cy(LLFFF)+R6
  binding of MrkA protein in mouse sera: bound MrkA protein in solutions of 10 and 100% mouse sera, albeit at lower levels versus in 0% serum; also recorded: binds MrkA protein in the context of sera
[3]
  binding selectivity towards MrkA-expressing K. pneumoniae cells versus non-target bacteria: similarly high selectivity

## cy(HNGPT)-DNP (sidechain bridge or staple)
[4]; control AR-PCC at 50 μM plus anti-DNP, predominantly
  fluorescence intensity (Alexafluor 488 anti-DNP), flow cytometry: < 1.0 × 10^1

## 2: L-to-A substitution analogue of cy(LLFFF) (ALFFF; macrocycle closed by azidolysine-propargylglycine cyclization; N-terminal Biotin-peg group) [Compound 2]
[2]; full-length MrkA, N-terminal Biotin-peg PCCs, Fig. 4A
  MrkA binding (ELISA signal) compared to unmodified cy(LLFFF), alanine scan: Modestly lower binding

## CC(C)C[C@@H]1NC(=O)[C@@H](NC(=O)CCOCCOCCOCCOCCOCCNC(=O)CCCC[C@@H]2SC[C@@H]3NC(=O)N[C@@H]32)Cc2cn(nn2)CCCC[C@@H](C(N)=O)NC(=O)[C@H](Cc2ccccc2)NC(=O)[C@H](Cc2ccccc2)NC(=O)[C@H](Cc2ccccc2)NC(=O)[C@H](CC(C)C)NC1=O [cy(LLFFF)] ({Biotin-PEG5}-[Pra]LLFFF[Lys(N3)]-NH2; triazole 1-7)
[5]
  whole-cell ELISA binding, G-CAA versus LB culture: bound K. pneumoniae cells regardless of MrkA-expression level
[6]
  whole-cell ELISA signal (SAv-HRP, 450 nm): ELISA intensities comparable to baseline
[7]
  whole-cell ELISA signal (SAv-HRP, 450 nm): only weak signals
[8]
  whole-cell ELISA signal (SAv-HRP, 450 nm): only weak signals
[9]
  whole-cell ELISA signal (SAv-HRP, 450 nm): strong signals
[3]
  whole-cell ELISA signal (SAv-HRP, 450 nm): strong signals
  binding selectivity towards MrkA-expressing K. pneumoniae cells versus non-target bacteria: excellent binding selectivity

## cy(LLFFA) (sidechain bridge or staple)
[5]
  whole-cell ELISA binding, G-CAA versus LB culture: bound K. pneumoniae cells regardless of MrkA-expression level
[6]
  whole-cell ELISA signal (SAv-HRP, 450 nm): ELISA intensities comparable to baseline
[7]
  whole-cell ELISA signal (SAv-HRP, 450 nm): low signals
[8]
  whole-cell ELISA signal (SAv-HRP, 450 nm): low signals
[9]
  whole-cell ELISA signal (SAv-HRP, 450 nm): much lower intensities
[3]
  whole-cell ELISA signal (SAv-HRP, 450 nm): low signals

## cy(LLFFA)-DNP (sidechain bridge or staple)
[1]
  colony counts at 1 h (phagocytosis), control treatments: None of these treatments elicited phagocytosis above the basal level

## cy(LLFFF)-DNP (sidechain bridge or staple)
[4]; AR-PCC at 1 or 5 μM plus secondary antibody
  fluorescence (Alexafluor 488 anti-DNP), flow cytometry, versus controls: much higher fluorescence
[1]; 24 h of incubation, AR-PCC 5 μM plus anti-DNP
  colony counts at 24 h (opsonophagocytic killing): little to no cell counts
[1]
  colony counts at 1 h (phagocytosis), control treatments: None of these treatments elicited phagocytosis above the basal level

Source: paper PMC8157486 (Chemical Science, 2020)
